Assay results reported in ChEMBL document CHEMBL1806443, “Novel imidazo[4,5-b]pyridine and triaza-benzo[c]fluorene derivatives: synthesis, antiproliferative activity and DNA binding studies” (Eur J Med Chem, 2011).
Active and inactive are the calls of the source. The calls are words filed in the database; no cut-off is given here.

Legend:
Nucleic Acid [1] = test: Binding affinity to calf thymus DNA assessed as hypochromic changes at 347 nm wavelength by UV-Vis spectrophotometric titrations; format: nucleic-acid assay; settings: Bos taurus
Method in brief: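 UV/Vis titration: aliquots of ct-DNA (concentration as phosphate) added to compound solution in sodium cacodylate buffer pH 7.0, I = 0.05 mol dm^-3, 1 cm quartz cuvettes. Hypochromism followed at band maxima. Compound absorbance linear up to 2.0 × 10^-5 mol dm^-3. Binding data fitted by the Scatchard equation.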

SW-620 [2] = test: Cell cycle arrest in human SW620 cells assessed as accumulation at G2/M phase at 10 uM after 24 hrs by propidium iodide staining based flow cytometeric analysis (reference value: 22.3 +/- 2.9%); format: functional
Nucleic Acid [3] = test: Binding affinity to calf thymus DNA assessed as change in melting temperature at compound to polynucleotide ratio of 0.1 by UV-VIS spectroscopic analysis; format: nucleic-acid assay; settings: Bos taurus
Method in brief: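 ct-DNA alone or with compound at set r = [compound]/[polynucleotide], in cacodylate buffer pH 7.0, I = 0.05 mol dm^-3. Absorbance at 260 nm followed against temperature, ligand absorbance subtracted, curves normalized. Tm is the transition midpoint, from the first-derivative maximum or by tangent method. ΔTm = Tm(complex) − Tm(free DNA), mean of ≥2 runs, error ±0.5 °C.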

Nucleic Acid [4] = test: Binding affinity to calf thymus DNA assessed as fluorescence quenching at compound to DNA ratio of < 0.1 by fluorimetric titrations; format: nucleic-acid assay; settings: Bos taurus
Method in brief: (§1)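 Fluorimetric titration: portions of ct-DNA (sonicated, filtered, concentration as phosphate) added to compound in cacodylate buffer pH 7.0, I = 0.05 mol dm^-3. Emission 350–600 nm, sample absorbance <0.05 at excitation, mostly DNA excess (r < 0.1). Ks and n = [bound compound]/[DNA phosphate] by non-linear least-squares Scatchard fitting.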

MIA PaCa-2 [5] = test: Cell cycle arrest in human MIAPaCa2 cells assessed as accumulation at S phase at 5 uM after 24 hrs by propidium iodide staining based flow cytometeric analysis (reference value: 29.2 +/- 4.2%); format: functional
SW-620 [6] = test: Cell cycle arrest in human SW620 cells assessed as accumulation at S phase at 10 uM after 48 hrs by propidium iodide staining based flow cytometeric analysis (reference value: 31.9 +/- 1%); format: functional
SW-620 [7] = test: Cell cycle arrest in human SW620 cells assessed as accumulation at S phase at 1 uM after 48 hrs by propidium iodide staining based flow cytometeric analysis (reference value: 31.9 +/- 1%); format: functional
SW-620 [8] = test: Cell cycle arrest in human SW620 cells assessed as accumulation at G1 phase at 5 uM after 24 hrs by propidium iodide staining based flow cytometeric analysis (reference value: 29.3 +/- 1.5%); format: functional
Nucleic Acid [9] = test: Binding affinity to calf thymus DNA assessed as fluorescence quenching at compound to DNA ratio of 0.28 by fluorimetric titrations; format: nucleic-acid assay; settings: Bos taurus; method in brief: as §1
MIA PaCa-2 [10] = test: Cell cycle arrest in human MIAPaCa2 cells assessed as accumulation at S phase at 10 uM after 48 hrs by propidium iodide staining based flow cytometeric analysis (reference value: 20.5 +/- 0.2%); format: functional
SW-620 [11] = test: Cell cycle arrest in human SW620 cells assessed as accumulation at G2/M phase at 1 uM after 48 hrs by propidium iodide staining based flow cytometeric analysis (reference value: 16.1 +/- 0.9%); format: functional
WI-38 = test: Cytostatic activity against human WI38 cells at 1 to 10 uM after 72 hrs by MTT assay; format: ADME, cell-based; settings: wi-38, 72 h
Method in brief: (§2)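 Monolayers in DMEM with 10% FBS, 2 mM L-glutamine, penicillin and streptomycin (37 °C, 5% CO2) were seeded at 3000–6000 cells/well on day 0. Five 10-fold dilutions (0.01–100 µM) were added, followed by 72-h incubation and MTT read-out. Absorbances were converted to percentage growth by the NIH formulae. Each point was run in quadruplicate in three experiments; ANOVA with Tukey test.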

SW-620 [12] = test: Induction of apoptosis in human SW620 cells assessed as morphological change at 5 to 10 uM after 24 to 48 hrs by microscopic analysis; format: functional, cell-based
Method in brief: (§3)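 Cells were seeded at 3 × 10^4 per well and exposed 24 h later to 1, 5 or 10 µM for 24 and 48 h. Apoptotic morphology (cell shrinkage, chromatin condensation) was scored by inverted light microscopy at 200× magnification.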

SW-620 [13] = test: Cell cycle arrest in human SW620 cells assessed as accumulation at G1 phase at 10 uM after 24 hrs by propidium iodide staining based flow cytometeric analysis (reference value: 29.3 +/- 1.5%); format: functional
MIA PaCa-2 [14] = test: Induction of apoptosis in human MIAPaCa2 cells assessed as morphological change at 10 uM after 24 to 48 hrs by microscopic analysis; format: functional, cell-based; method in brief: as §3
MIA PaCa-2 [15] = test: Cell cycle arrest in human MIAPaCa2 cells assessed as accumulation at S phase at 1 uM after 48 hrs by propidium iodide staining based flow cytometeric analysis (reference value: 20.5 +/- 0.2%); format: functional
SK-BR-3 = test: Cytostatic activity against human SKBR3 cells at 1 to 10 uM after 72 hrs by MTT assay; format: functional, cell-based; method in brief: as §2
SW-620 [16] = test: Cell cycle arrest in human SW620 cells assessed as accumulation at S phase at 5 uM after 48 hrs by propidium iodide staining based flow cytometeric analysis (reference value: 31.9 +/- 1%); format: functional
SW-620 [17] = test: Cell cycle arrest in human SW620 cells assessed as accumulation at subG1 phase at 1 uM after 48 hrs by propidium iodide staining based flow cytometeric analysis (reference value: 29.1 +/- 1.1%); format: functional
MIA PaCa-2 [18] = test: Cell cycle arrest in human MIAPaCa2 cells assessed as accumulation at G1 phase at 1 uM after 24 hrs by propidium iodide staining based flow cytometeric analysis (reference value: 51.2 +/- 2.7%); format: functional
SW-620 [19] = test: Cell cycle arrest in human SW620 cells assessed as accumulation at subG1 phase at 5 uM after 48 hrs by propidium iodide staining based flow cytometeric analysis (reference value: 29.1 +/- 1.1%); format: functional
Method in brief: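 Cells seeded at 3 × 10^4 per well and treated 24 h later with 1, 5 or 10 µM for 24 and 48 h. Adherent and floating cells were pooled, washed in PBS and fixed in 70% ethanol. They were then stained with propidium iodide 10 µg/mL plus RNase A 0.2 µg/mL. Flow cytometry counted 10000 events; each point was run in triplicate; significance was taken at p < 0.05.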

SW-620 [20] = test: Cell cycle arrest in human SW620 cells assessed as accumulation at G2/M phase at 10 uM after 48 hrs by propidium iodide staining based flow cytometeric analysis (reference value: 16.1 +/- 0.9%); format: functional
MIA PaCa-2 [21] = test: Cell cycle arrest in human MIAPaCa2 cells assessed as accumulation at G2/M phase at 1 uM after 24 hrs by propidium iodide staining based flow cytometeric analysis (reference value: 19.5 +/- 3.9%); format: functional
Nucleic Acid [22] = test: Binding affinity to calf thymus DNA assessed as increase in CD band at 275 nm wavelength by circular dichroism spectroscopy; format: nucleic-acid assay; settings: Bos taurus
Method in brief: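 CD spectra of ct-DNA (1.0 × 10^-5 mol dm^-3, as phosphate) titrated with compound at 25 °C. Sodium cacodylate buffer pH 7.0, I = 0.05 mol dm^-3, 1 cm quartz cuvette. DNA band (~274–275 nm) and induced bands above 300 nm followed versus r = [compound]/[ct-DNA].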

## Cl.c1cnc2nc3ccc4ccc(C5=NCCN5)cc4n3c2c1
Nucleic Acid [1]
  Activity: 45%
SW-620 [2]
  Activity: 19.2%
Nucleic Acid [3]
  ΔTm: 2.7 °C
Nucleic Acid [4]
  Activity: Active
MIA PaCa-2 [5]
  Activity: 59.3%
SW-620 [6]
  Activity: 41.8%
SW-620 [7]
  Activity: 45.4%
SW-620 [8]
  Activity: 86.1%
Nucleic Acid [9]
  log Ks: 5.9
MIA PaCa-2 [10]
  Activity: 56.9%
SW-620 [11]
  Activity: 19.4%
WI-38
  Activity: Toxic
SW-620 [12]
  Activity: Active
SW-620 [13]
  Activity: 33.7%
MIA PaCa-2 [14]
  Activity: Active
MIA PaCa-2 [15]
  Activity: 34.6%
SK-BR-3
  Activity: Active
SW-620 [16]
  Activity: 7.5%
SW-620 [17]
  Activity: 25.4%
MIA PaCa-2 [18]
  Activity: 41.6%
SW-620 [19]
  Activity: 47.6%
SW-620 [20]
  Activity: 18.2%
MIA PaCa-2 [21]
  Activity: 21.3%
Nucleic Acid [22]
  Activity: Active
